The source made the active and inactive calls. The rule behind the calls is not given here.
Experiments:
Neutrophil [1] = experiment: Inhibition of secretagogue-induced histamine release in rat neutrophils at 30 uM treated 30 mins before secretagogue challenge measured after 15 mins; format: functional, cell-based
RAW264.7 [2] = experiment: Antiinflammatory activity in mouse RAW264.7 cells assessed as inhibition of LPS-induced TNFalpha formation at 1 uM treated 1 hr before LPS challenge measured after 24 hrs by ELISA; format: functional
Summary of the method: (§1)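 RAW 264.7 cells were seeded at 2 × 10^5 cells/well in DMEM with 5% heat-inactivated FBS, penicillin and streptomycin, and left to adhere overnight. Cells got DMSO or compound at 37 °C for 1 h, then 1 µg/mL LPS (E. coli 0111:B4) for 24 h. Medium nitrite was read by Griess (550 nm, NaNO2 standard), TNF-α by ELISA and PGE2 by EIA. Means ± SEM, N = 3-4.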

RAW264.7 [3] = experiment: Antiinflammatory activity in mouse RAW264.7 cells assessed as inhibition of LPS-induced prostaglandin E2 formation at 1 uM treated 1 hr before LPS challenge measured after 24 hrs by EIA; format: functional; summary of the method: as §1
RAW264.7 [4] = experiment: Cytotoxicity against mouse RAW264.7 cells assessed as LDH release; format: cell-based
Mast cell [5] = experiment: Inhibition of secretagogue-induced histamine release in Sprague-Dawley rat peritoneal mast cells at 30 uM […] secretagogue challenge measured after 15 mins; format: functional; conditions: read-out: INH, in the assay text read “3 mins before” for “30 mins before”
Summary of the method: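 Peritoneal mast cells came from exsanguinated Sprague-Dawley rats by heparinized Tyrode's lavage, purified through 38% BSA, and resuspended at (1-1.5) × 10^6 cells/mL in Tyrode's with 0.1% BSA. Supernatant β-glucuronidase was read at 550 nm (phenolphthalein glucuronide, pH 4.5) and histamine by o-phthaldialdehyde fluorescence at 350/450 nm. Release is % of the Triton X-100 total.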

N9 [6] = experiment: Antiinflammatory activity in mouse N9 cells assessed as inhibition of LPS and IFN-gamma-induced nitrite formation at 3 uM treated 1 hr before LPS and IFN-gamma challenge measured after 24 hrs by Griess reaction; conditions: N9, read-out: INH
N9 [7] = experiment: Antiinflammatory activity in mouse N9 cells assessed as inhibition of LPS and IFN-gamma-induced TNFalpha formation at 3 uM treated 1 hr before LPS and IFN-gamma challenge measured after 24 hrs by ELISA; conditions: N9, read-out: INH
N9 [8] = experiment: Cytotoxicity against mouse N9 cells assessed as LDH release; format: cell-based
Mast cell [9] = experiment: Inhibition of secretagogue-induced beta-glucuronidase release in Sprague-Dawley rat peritoneal mast cells at 30 uM treated 3 mins before secretagogue challenge measured after 15 mins
Neutrophil [10] = experiment: Inhibition of secretagogue-induced superoxide anion generation in rat neutrophils at 30 uM treated 30 mins before secretagogue challenge measured after 15 mins; format: functional, cell-based
RAW264.7 [11] = experiment: Antiinflammatory activity in mouse RAW264.7 cells assessed as LPS-induced nitrite levels at 1 uM treated 1 hr before LPS challenge measured after 24 hrs by Griess reaction (Rvb=46.6 +/- 0.4); format: functional; summary of the method: as §1
Neutrophil [12] = experiment: Inhibition of secretagogue-induced beta-glucuronidase release in rat neutrophils at 30 uM treated 30 mins before secretagogue challenge measured after 15 mins; format: functional, cell-based
Mast cell [13] = experiment: Secretagogue-induced histamine release in Sprague-Dawley rat peritoneal mast cells at 30 uM treated 3 mins before secretagogue challenge measured after 15 mins

| Compound | Activity (Neutrophil [1]) | inhibition at 1 µM (RAW264.7 [2]) [%] | inhibition at 1 µM (RAW264.7 [3]) [%] | Activity (RAW264.7 [4]) [%] | inhibition at 30 µM (Mast cell [5]) [%] | inhibition at 3 µM (N9 [6]) [%] | inhibition at 3 µM (N9 [7]) [%] | Activity (N9 [8]) [%] | inhibition at 30 µM (Mast cell [9]) [%] | Activity (Neutrophil [10]) | Activity (RAW264.7 [11]) [µM] | Activity (Neutrophil [12]) | histamine release at 30 µM (Mast cell [13]) [%] |
| --- | --- | --- | --- | --- | --- | --- | --- | --- | --- | --- | --- | --- | --- |
| COC1=CC(=O)c2ccc3cc(OC)cc(O)c3c2C1=O [DENBINOBIN] | inactive | 62 | 43 | < 10 | 39 | 44 | 70 | < 10 | 40 | inactive | 40.4 | inactive |  |
| CCN(CC)CCCC(C)Nc1c2ccc(Cl)cc2nc2ccc(OC)cc12 (centres undefined) [QUINACRINE] |  |  |  |  |  |  |  |  | 8.7 |  |  |  | 18.4 |
